Test results taken from ChEMBL document CHEMBL1287654, “Anticancer activity of N-bis(trifluoromethyl)alkyl-N'-(polychlorophenyl) and N'-(1,2,4-triazolyl) ureas” (2010).

Experiments:
Assay type in all cases: functional
HL-60(TB) = test: Growth inhibition of human HL-60(TB) cells after 48 hrs by sulforhodamine B assay; settings: HL-60, 48 h
Summary of the method: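 NCI 60-cell-line panel run over a five-log dose range. GI50 is reported as the log of the molar concentration giving 50% net cell-growth inhibition, from dose-response against untreated controls. Where that effect was not reached within the concentration interval, the highest tested concentration was used in the calculation.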

SF-295 = test: Growth inhibition of human SF295 cells after 48 hrs by sulforhodamine B assay; settings: SF-295, 48 h
Summary of the method: (§1)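 NCI 60-cell-line main test over a five-log dose range. GI50 is the molar concentration giving half-growth inhibition, reported as log molar. Subpanel values are median GI50 across that subpanel's lines. Where 50% inhibition was not reached within the tested interval, the highest tested concentration was used.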

NCI-H460 = test: Growth inhibition of human NCI-H460 cells assessed as cell growth at 100 uM after 48 hrs by sulforhodamine B assay relative to control; settings: NCI-H460, 48 h, read-out: Activity
Summary of the method: (§2)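 One-dose pre-test on MCF7, NCI-H460 and SF-268. Cells were inoculated and pre-incubated on a microtiter plate, then given a single 10^-4 M dose and incubated 48 h. Growth was read spectrophotometrically and expressed as percent of untreated control cells; negative values indicate cell kill.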

[1] = Growth inhibition of human colon cancer cell after 48 hrs by sulforhodamine B assay; settings: Cancer cell lines
Summary of the method: (§3)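 Subpanel median growth inhibitory concentration: the average sensitivity of each tumor-type subpanel of the NCI 60-cell-line panel, derived from per-cell-line GI50 values. GI50 values came from a five log dose range and are expressed as log molar concentration for 50% net growth inhibition.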

MCF7 = test: Growth inhibition of human MCF7 cells assessed as cell growth at 100 uM after 48 hrs by sulforhodamine B assay relative to control; settings: MCF7, 48 h, read-out: Activity; summary of the method: as §2
HOP-62 = test: Growth inhibition of human HOP62 cells after 48 hrs by sulforhodamine B assay; settings: HOP-62, 48 h; summary of the method: as §1
HCT-15 = test: Growth inhibition of human HCT15 cells after 48 hrs by sulforhodamine B assay; settings: HCT-15, 48 h; summary of the method: as §1
U-251 = test: Growth inhibition of human U251 cells after 48 hrs by sulforhodamine B assay; settings: U-251, 48 h
Summary of the method: (§4)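 NCI 60-cell-line main screen across nine tumor types, with five log dose range per compound. GI50 is the molar concentration giving half growth inhibition, reported as the log of the molar concentration that inhibits 50% net cell growth.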

[2] = Growth inhibition of human melanoma cell after 48 hrs by sulforhodamine B assay; summary of the method: as §3
PC-3 = test: Growth inhibition of human PC3 cells after 48 hrs by sulforhodamine B assay; settings: PC-3, 48 h; summary of the method: as §1
MDA-MB-435 = test: Growth inhibition of human MDA-MB-435 cells after 48 hrs by sulforhodamine B assay; settings: MDA-MB-435, 48 h; summary of the method: as §1
OVCAR-8 = test: Growth inhibition of human OVCAR8 cells after 48 hrs by sulforhodamine B assay; settings: OVCAR-8, 48 h; summary of the method: as §1
IGROV-1 = test: Growth inhibition of human IGROV1 cells after 48 hrs by sulforhodamine B assay; settings: IGROV-1, 48 h; summary of the method: as §1
A498 = test: Growth inhibition of human A498 cells after 48 hrs by sulforhodamine B assay; settings: A498, 48 h; summary of the method: as §1
NCI-H322M = test: Growth inhibition of human NCI-H322M cells after 48 hrs by sulforhodamine B assay; summary of the method: as §1
BT-549 = test: Growth inhibition of human BT549 cells after 48 hrs by sulforhodamine B assay; settings: BT-549, 48 h; summary of the method: as §1
[3] = Growth inhibition of human ovarian cancer cell after 48 hrs by sulforhodamine B assay; settings: Cancer cell lines; summary of the method: as §3
EKVX = test: Growth inhibition of human EKVX cells after 48 hrs by sulforhodamine B assay; summary of the method: as §1
ACHN = test: Growth inhibition of human ACHN cells after 48 hrs by sulforhodamine B assay; summary of the method: as §1
TK-10 = test: Growth inhibition of human TK10 cells after 48 hrs by sulforhodamine B assay; settings: TK-10, 48 h; summary of the method: as §4
K562 = test: Growth inhibition of human K562 cells after 48 hrs by sulforhodamine B assay; settings: K562, 48 h; summary of the method: as §1
OVCAR-3 = test: Growth inhibition of human OVCAR-3 cells after 48 hrs by sulforhodamine B assay; settings: OVCAR-3, 48 h; summary of the method: as §1
CCRF-CEM = test: Growth inhibition of human CCRF-CEM cells after 48 hrs by sulforhodamine B assay; summary of the method: as §1
[4] = Growth inhibition of human breast cancer cell after 48 hrs by sulforhodamine B assay; settings: Cancer cell lines; summary of the method: as §3
[5] = Growth inhibition of human CNS cancer cell after 48 hrs by sulforhodamine B assay; settings: Cancer cell lines; summary of the method: as §1
T47D = test: Growth inhibition of human T47D cells after 48 hrs by sulforhodamine B assay; summary of the method: as §4

Row | SMILES | GI50 (HL-60(TB)) [µM] | GI50 (SF-295) [µM] | growth at 100 µM (NCI-H460) [%] | GI50 [1] [µM] | growth at 100 µM (MCF7) [%] | GI50 (HOP-62) [µM] | GI50 [2] [µM] | GI50 (PC-3) [µM] | GI50 (MDA-MB-435) [µM] | GI50 (IGROV-1) [µM] | GI50 (A498) [µM] | GI50 (BT-549) [µM] | GI50 [3] [µM] | GI50 (ACHN) [µM] | GI50 (TK-10) [µM] | GI50 (K562) [µM] | GI50 (OVCAR-3) [µM] | GI50 [4] [µM] | GI50 [5] [µM] | also measured
1 | CCC(NC(=O)Nc1cc(Cl)ccc1Cl)(C(F)(F)F)C(F)(F)F | 4.17 | 3.47 | -100 | 4.68 | -89 | 10.7 | 5.25 | 2.19 | 5.13 | 5.62 | 4.17 | 10.5 | 5.5 | 3.89 | 2.24 | 3.55 | 3.09 | 5.5 | 4.47 | GI50 (HCT-15): 4.07 µM; GI50 (U-251): 2.95 µM; GI50 (OVCAR-8): 5.25 µM; GI50 (NCI-H322M): 1.78 µM; GI50 (EKVX): 3.16 µM; GI50 (CCRF-CEM): 4.07 µM
2 | CC(NC(=O)Nc1cc(Cl)ccc1Cl)(C(F)(F)F)C(F)(F)F | 17.4 | 3.47 | 17 | 7.08 | 34 | 63.1 | 36.3 | 3.47 | > 100 | 17.8 | > 100 | > 100 | 24 | 5.13 | 19.5 | 5.89 | 4.17 | 61.7 | 20 | GI50 (T47D): 3.47 µM
